Measurements published in PubChem BioAssay.
Records with an inconclusive call do not appear.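 Rule for the calls, unless noted: active = viability increase at or above a cutoff of the median across tested compounds plus 3 SD (cut at about 8.5% in these data, passing the limit was not always enough); inconclusive = some gains above the cutoff, reason not given; inactive = the rest.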

Experiments:
[1] = OD615 S. cerevisiae growth inhibition, permissive medium, pilot counter-assay, permissive growth control for S. cerevisiae lifespan shortening project (AID 705;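 active = growth inhibition above 25% in both replicates, a cutoff set 3 SD above the mean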); details: OD615, 24 h, at 10 µM, active compounds read high
Summary of the method: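 Timing: 24 h exposure, 30 °C / Material: Saccharomyces cerevisiae strain carrying genetically modified DeaD replicative-lifespan system / Signal: OD at 615 nm / Compound: 10 µM single dose, 0.25% DMSO / Medium: SC raffinose/galactose permissive medium / Evaluation: reduction in yeast growth (OD615)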

[2] = Restrictive medium S. cerevisiae growth inhibition, OD615, pilot screen of yeast lifespan reduction project, restrictive growth control (AID 706;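 active = growth inhibition above a set limit, 3 SD over mean compound inhibition, in both replicates, cut at about 43% in these data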;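 note: modified DeaD lifespan yeast strain shifted to restrictive glucose medium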); details: OD615, 48 h, at 10 µM, active compounds read high
Summary of the method: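 System: Engineered S. cerevisiae DeaD strain | Detection: OD615 | Buffer or medium: CSMM-D glucose medium | Doses: 10 µM compound, 0.25% DMSO | Timing: 4 h pre-growth plus 48 h compound exposure, 30 °C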

[3] = viability gain of MRP-1-high H69AR cells under doxorubicin, pilot screen, MRP-1 activator project, CellTiter-Glo, duplicate (AID 807); details: H69AR viability with doxorubicin, CellTiter-Glo luminescence; at 10 µM; active compounds read high;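 note: compound pretreatment 18-22 h then 72 h combined with doxorubicin; 0% = doxorubicin alone and 100% = vehicle without doxorubicin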
[4] = growth suppression of beta-catenin knockout HCT116, pilot screen, human colon tumor cells (AID 823;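 active = cell viability at or below a set limit in both duplicate runs, the limit being the all-compound median minus 4 SD, cut at about 23% in these data, passing the limit was not always enough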;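 note: 0% = wells killed by 20 µM Hyamine and 100% = untreated DMSO cell wells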); details: CellTiter-Glo, 60 h, at 10 µM, active compounds read low
[5] = growth suppression of PTEN-deleted HCT116, pilot screen, cell-based, HCT116 clonal line, CellTiter-Glo (AID 824;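 active = viability at or below 27.92% in each of two runs, the all-compound median minus 4 SD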;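 note: 0% = 20 µM Hyamine control and 100% = vehicle cell control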); details: 60 h, at 10 µM, active compounds read low
[6] = inhibitors of the yeast RAM network, pilot screen, dse1pr::URA3 reporter, 5-FOA selection (AID 869;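 active = inhibition over a set limit, the all-compound mean plus 3 SD, in both replicate runs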;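 note: 0% = DMSO wells with no growth and 100% = 10 µM 1-NA-PP1 with full growth; RAM network block rescues cells from 5-FOA so hits raise OD615 growth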); details: S. cerevisiae dse1pr::URA3 5-FOA growth, OD615, 2 d; at 10 µM; active compounds read high; strain carries analog-sensitive mutant Cbk1 kinase
[7] = RAM signaling pathway blockade in yeast – S. cerevisiae, Pdr1DBD-CYC8 efflux-inhibited sensitized strain, primary screen (AID 1298;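 active = RAM network inhibition above 8.4% in each of two replicates, 3 SD over the compound average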;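 note: 0% = DMSO untreated cells without growth and 100% = 10 µM 1-NA-PP1 full growth; higher means more yeast growth rescued from 5-FOA killing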); details: S. cerevisiae cbk1-as DSE1-URA3 strain, 5-FOA growth OD615, 2 d; at 50 µM; active compounds read high

CC1CCC(NC(=O)CC2Oc3ccccc3NC2=O)CC1 (stereo not given)
inactive: growth inhibition [1] 6.36% | growth inhibition [2] 2.4% | viability increase [3] -0.98% | viability [4] 98.8% | viability [5] 97.8% | inhibition [6] 2.69% | RAM network inhibition [7] 5.77%

COCCOC(=O)C1=C(C)NC2=C(C(=O)CCC2)C1c1ccc2c(c1)OCO2 (stereo not given)
inactive: growth inhibition [1] -3.56% | growth inhibition [2] -17.8% | viability increase [3] -2.23% | viability [4] 93.9% | viability [5] 93% | inhibition [6] 1.08% | RAM network inhibition [7] 0.14%

COc1cccc(OCCCCSc2ncccn2)c1
inactive: growth inhibition [1] 0.33% | growth inhibition [2] 4.57% | viability increase [3] -2.94% | viability [4] 93.2% | viability [5] 90.2% | inhibition [6] -0.22% | RAM network inhibition [7] 4.14%

CCOc1ccc(-n2c(SCC(=O)Nc3nccs3)nc3c(c2=O)SCC3)cc1
inactive: growth inhibition [1] -7.92% | growth inhibition [2] -5.48% | viability increase [3] -0.41% | viability [4] 104% | viability [5] 98.3% | inhibition [6] 3.15% | RAM network inhibition [7] 4.65%

CC(C)N(Cc1ccccc1)C(=O)c1cnc2n(c1=O)CCS2
inactive: growth inhibition [1] -1.66% | growth inhibition [2] -28.5% | viability increase [3] -2.84% | viability [4] 105% | viability [5] 98.1% | inhibition [6] 1.28% | RAM network inhibition [7] 1.59%

O=C1CN(C(=O)c2ccc(Br)o2)C(c2ccccc2)c2cc(Br)ccc2N1 (stereo not given)
inactive: growth inhibition [1] -9.54% | growth inhibition [2] -12.8% | viability increase [3] -8.1% | viability [4] 58.3% | viability [5] 55.6% | inhibition [6] 4.09% | RAM network inhibition [7] 6.05%

CSC1=NCCN1C(=O)c1cccs1
inactive: growth inhibition [1] -2.12% | growth inhibition [2] 11.1% | viability increase [3] 0.08% | viability [4] 99% | viability [5] 99.3% | inhibition [6] 1.11% | RAM network inhibition [7] 1.55%

CN1CCN(c2ncnc3c2sc2nc(N4CCCC4)c4c(c23)CC(C)(C)OC4)CC1
inactive: growth inhibition [1] -21.2% | growth inhibition [2] -18.1% | viability increase [3] -3.25% | viability [4] 99.6% | viability [5] 97.1% | inhibition [6] 0.735% | RAM network inhibition [7] -0.84%

CCc1ccc(C2CC(c3ccc(F)cc3)Nc3nc(N)nn32)cc1 (stereo not given)
inactive: growth inhibition [1] -4.34% | growth inhibition [2] 9.52% | viability increase [3] -0.06% | viability [4] 103% | viability [5] 95.4% | inhibition [6] -0.41% | RAM network inhibition [7] 7.69%

CC1CCN(C(=O)CNC(=O)Cn2ccc3ccccc3c2=O)CC1
inactive: growth inhibition [1] -9.29% | growth inhibition [2] -0.685% | viability increase [3] -1.73% | viability [4] 98.2% | viability [5] 94.1% | inhibition [6] 0.755% | RAM network inhibition [7] 1.67%

COc1ccc(OC)c(N(CC(=O)O)S(=O)(=O)c2ccc(OC)c(OC)c2)c1
inactive: growth inhibition [1] -2.7% | growth inhibition [2] -11.1% | viability increase [3] -0.41% | viability [4] 98.9% | viability [5] 94% | inhibition [6] 2.03% | RAM network inhibition [7] 4.23%

Fc1ccc(Nc2nc(N3CCOCC3)c3ccccc3n2)cc1
inactive: growth inhibition [1] -3.31% | growth inhibition [2] -13.7% | viability increase [3] -3.18% | viability [4] 93.5% | viability [5] 93.4% | inhibition [6] 0.45% | RAM network inhibition [7] 2.64%

O=C1c2oc3ccc(F)cc3c(=O)c2C(c2cccc(O)c2)N1CCCN1CCOCC1 (stereo not given)
inactive: growth inhibition [1] -6.24% | growth inhibition [2] -8.16% | viability increase [3] 0.39% | viability [4] 99% | viability [5] 96.2% | inhibition [6] 0.63% | RAM network inhibition [7] 0.27%

Cc1nnc(SCc2ccc(Cl)cc2Cl)[nH]c1=O
inactive: growth inhibition [1] -11.1% | growth inhibition [2] 1.19% | viability increase [3] 0.05% | viability [4] 104% | viability [5] 99.1% | inhibition [6] 0.42% | RAM network inhibition [7] 4.49%

CCCC(=O)Nc1nc2c(OC)ccc(OC)c2s1
inactive: growth inhibition [1] -7.39% | growth inhibition [2] -5.13% | viability increase [3] -3.01% | viability [4] 93.5% | viability [5] 90.3% | inhibition [6] 2.33% | RAM network inhibition [7] 3.64%
